# “Also recorded” adds a separate entry of the source.
# What was measured:
# INS 832/3 cells = experiment: Insulin secretion; assay type: cell-based, rat; settings: 20 mM glucose vs 1 mM glucose, 2 hour incubation; p<0.05
# In short: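 INS 832/3 cells were seeded at 500,000/well and grown 72 h. They were rinsed in HBSS with 1 mM glucose, then held 2 h in the same. Medium was replaced with the test glucose level (1 or 20 mM) ± secretagogues for 2 h. Secreted insulin was measured by rat insulin ELISA (ng/ml) and expressed as % of the mean 1 mM glucose secretion within each experiment.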
# [1] = test system: GLP-1R and SUR1 on βTC3 cells; experiment: Competition of 15 nM Eu-GLP-1/Glb 10 by unlabelled monomers in live βTC3 cells; assay type: binding; settings: 1.6 nM monomer vs 15 nM Eu-GLP-1/Glb 10, 1 hr, Figure 3
# In short: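 βTC3 cells, ~70,000/well, grown 3 days. They were exposed for 1 h to 15 nM Eu-labelled bivalent ligand with 4.1 fM or 1.6 nM unlabelled GLP-1 or Glb, in RPMI binding medium (1 mM 1,10-phenanthroline, 200 mg/L bacitracin, 0.5 mg/L leupeptin, 0.2% BSA). Non-specific binding was not measured. Cells were washed three times, then given enhancement solution for ≥30 min at 37°C. Eu time-resolved fluorescence was read at 340/615 nm. Quadruplicates unless noted.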
# GLP-1R on βTC3 cells = molecular target: T1, GLP-1R on βTC3 cells (Mus musculus, UniProt O35659); experiment: Saturation binding of bivalent Eu-labelled ligand in presence of unlabelled Glb; settings: 300 nM Glb, below 35 nM Eu-ligand
# T1 sequence (O35659 22-463): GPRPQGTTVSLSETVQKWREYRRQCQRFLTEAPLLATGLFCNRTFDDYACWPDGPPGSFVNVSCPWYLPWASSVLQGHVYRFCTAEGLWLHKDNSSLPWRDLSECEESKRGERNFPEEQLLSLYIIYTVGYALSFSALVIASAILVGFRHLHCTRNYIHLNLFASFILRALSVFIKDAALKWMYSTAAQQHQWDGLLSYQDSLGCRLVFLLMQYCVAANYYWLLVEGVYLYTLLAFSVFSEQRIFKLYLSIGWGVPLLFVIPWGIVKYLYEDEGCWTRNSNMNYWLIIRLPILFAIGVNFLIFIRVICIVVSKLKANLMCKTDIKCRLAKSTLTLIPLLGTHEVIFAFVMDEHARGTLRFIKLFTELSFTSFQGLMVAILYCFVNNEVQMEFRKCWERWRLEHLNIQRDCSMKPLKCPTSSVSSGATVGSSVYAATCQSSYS
Compound,induction of insulin secretion by glucose (INS 832/3 cells),effect of unlabelled monomer on bivalent binding [1],effect of unlabelled Glb on high affinity binding of Eu-GLP-1/Glb 10 (GLP-1R on βTC3 cells)
OC[C@H]1OC(O)[C@H](O)[C@@H](O)[C@@H]1O (stereo partly shown) [glucose],~ 4 fold,,
GLP-1: unlabelled GLP-1 monomer used as competitor,,bivalent binding is lost,
"COc1ccc(Cl)cc1C(=O)NCCc1ccc(S(=O)(=O)NC(=O)NC2CCCCC2)cc1 [Glb, glibenclamide]",,bivalent binding is lost,blocks high affinity binding; also recorded: blocked the high affinity binding

# — article PMC4100979 (Chembiochem : a European journal of chemical biology, 2013)
